SENP1 inh: human SENP1 catalytic domain inhibitors, primary screen, biochemical, FRET, uHTS. recombinant SENP1 catalytic domain, CyPet-SUMO1-YPet FRET cleavage. actives 0.21% (n = 360,000). inhibition, % at 10 µM. AID 624204, 2012. Sentrin-specific protease 1 (Homo sapiens), Q9P0U3;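 active means inhibition at least 30% at 10 µM, raw YFP signal under a set limit, fluorescence ratio 0.5 to 1.5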;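 further: 0% = enzyme with DMSO and 100% = no enzyme wells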
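Material: hSENP1 catalytic domain, recombinant; medium: Tris pH 8 with BME, BSA, NP40 and catalase; compound: single concentration of 10 µM compound, 0.5% DMSO final; technique: FRET read of cyan and yellow fluorescence; timing: 50 min enzyme reaction, room temperature, light-protected; reagent: SFCypet-SUMO1-SFYpet substrate at 25 nM; control set: no-enzyme low, enzyme-DMSO high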
SENP7 block: SENP7 protease inhibitors, primary screen, biochemical, luminescence, uHTS | Sentrin-specific protease 7 (Homo sapiens), Q9BQF6 | recombinant SENP7, Z-RLRGG-aminoluciferin luminescence, 40 min | inhibition, % at 5 µM | actives 1.5% (n = 330,000);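 active means inhibition above about 50% at the single test dose, limit read from the data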;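 further: plate controls were DMSO with enzyme for no effect and no enzyme buffer wells for full effect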
SENP8 block-1: SENP8 protease inhibitors, primary screen, biochemical, luminescence; Sentrin-specific protease 8 (Homo sapiens), Q96LD8; purified SENP8, Z-RLRGG-aminoluciferin cleavage; inhibition, % at 10 µM; actives 1.2% (n = 330,000); in the data active means inhibition above about 50%
SENP6 inh: SENP6 protease inhibitors, primary screen, biochemical, luminescence, uHTS; Recombinant SENP6 catalytic domain, aminoluciferin luminescence; inhibition, % at 10 µM; Sentrin-specific protease 6 (Homo sapiens), Q9GZR1; actives 1.8% (n = 330,000);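 active means inhibition above about 50% at the single tested dose, limit read from the data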;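 further: plate controls were DMSO wells with enzyme for no effect and DMSO wells lacking enzyme for full effect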
SENP8 block-2: human SENP8 protease inhibitors, primary screen, biochemical, fluorescence, Nedd8 protein substrate, uHTS; Sentrin-specific protease 8 (Homo sapiens), Q96LD8; recombinant SENP8; inhibition, % at 20 µM; actives 0.64% (n = 360,000); in the data active means inhibition mostly above about 40%, no sharp cut-off; inactive means mostly below about 27%
UCH37 DUB inh: inhibitors of human UCH37 deubiquitinase, primary screen, biochemical, Ub-AMC cleavage, fluorescence; purified proteasome/UCH37; Ubiquitin carboxyl-terminal hydrolase isozyme L5 (Homo sapiens), Q9Y5K5; AID 588478, 2011; actives 0.33% (n = 330,000); inhibition, % (concentration not given with the values);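 active means mean inhibition over replicate wells above about 20%, limit read from the data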;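 further: 0% = compound-free wells with enzyme and 100% = wells lacking proteasome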
Target sequence (Q9Y5K5 whole entry, looked up): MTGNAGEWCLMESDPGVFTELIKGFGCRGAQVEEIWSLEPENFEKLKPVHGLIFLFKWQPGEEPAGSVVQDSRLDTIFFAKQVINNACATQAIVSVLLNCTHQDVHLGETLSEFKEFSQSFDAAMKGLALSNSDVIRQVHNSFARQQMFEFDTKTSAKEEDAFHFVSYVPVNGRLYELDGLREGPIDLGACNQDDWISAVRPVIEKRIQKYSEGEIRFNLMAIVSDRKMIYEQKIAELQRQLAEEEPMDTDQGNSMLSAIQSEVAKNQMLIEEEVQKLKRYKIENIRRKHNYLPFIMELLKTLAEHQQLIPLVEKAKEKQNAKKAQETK
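Assay system: Proteasome-bound UCH37. Buffer or medium: pH 7.4 Tris-HCl (50 mM) with ovalbumin, ATP-MgCl2, DTT. Incubation: 30 min preincubation with enzyme, 25 min cleavage at room temperature. Measured by: fluorescence, ex 355 nm, em 460 nm. Read-out basis: percent inhibition. Control set: wells without proteasome as full block, compound-free enzyme plus substrate as uninhibited.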
SENP8 inh conf: human SENP8 protease inhibitors, confirmation, biochemical, Nedd8 protein substrate, single concentration; inhibition, % at 25 µM; actives 15% (n = 1,400); shares compounds with SENP8 block-2; AID 624319, 2012; purified SENP8, Nedd8-AMC/pro-Nedd8 cleavage fluorescence, 30 min; in the data active means inhibition mostly above about 39%, no sharp cut-off; inactive means mostly below about 34%
Starred values were filed as active, the others as inactive. This is a sample that favours compounds with a hit; in the whole collection about 2.6% have one here.

How did CC(C)[C@@]1(NC(=O)[C@@H]2C[C@@H]3c4cccc5[nH]cc(c45)C[C@H]3N(C)C2)O[C@@]2(O)[C@@H]3CCCN3C(=O)[C@H](Cc3ccccc3)N2C1=O do in these assays?
SENP1 inh: 7; SENP7 block: 7; SENP8 block-1: 12; SENP6 inh: 5; SENP8 block-2: -85; UCH37 DUB inh: -4

What do the screens show for `Cc1cccc(N=C2c3cc([N+](=O)[O-])ccc3-c3c2cc([N+](=O)[O-])cc3[N+](=O)[O-])c1`?
SENP1 inh: 5; SENP8 block-2: 94*; UCH37 DUB inh: 10; SENP8 inh conf: 23

How did COc1ccc(C(=O)O)cc1OC do in these assays?
SENP1 inh: 4; SENP8 block-2: 45*; SENP8 inh conf: 14

What do the screens show for `COc1cc2c(c(OC)c1OC)-c1ccc(O)c(=O)cc1[C@@H](N)CC2`?
SENP1 inh: -2; SENP7 block: 7; SENP8 block-1: 0; SENP6 inh: -8; SENP8 block-2: 53*; UCH37 DUB inh: 1; SENP8 inh conf: -12

What do the screens show for `COc1ccccc1/C=C1/C(=NO)C2CCN1CC2`?
UCH37 DUB inh: 4

Results for CNC(=O)ON=C(N)Cc1csc2ccc(Cl)cc12 ?
UCH37 DUB inh: 3

Results for CCn1c(O)c(N=Nc2cccc(S(=O)(=O)N3CCOCC3)c2)c(=O)n(CC)c1=S ?
SENP1 inh: -2; SENP7 block: 9; SENP8 block-1: -6; SENP6 inh: -10; SENP8 block-2: 35; UCH37 DUB inh: 5

What do the screens show for `COc1ccc(-n2c(-c3ccc(C)cc3)nc3ccccc3c2=O)cc1`?
SENP1 inh: -1; SENP7 block: 9; SENP8 block-1: -8; SENP6 inh: -3; SENP8 block-2: 12; UCH37 DUB inh: 1

Results for CCOC(=O)Cn1cc([N+](=O)[O-])nc1[N+](=O)[O-] ?
SENP1 inh: 1; SENP7 block: 15; SENP8 block-1: 10; SENP6 inh: -1; SENP8 block-2: 56*; UCH37 DUB inh: -3; SENP8 inh conf: 24

Results for C#CC1(O)CCC2C3CCC4=CC(=NOCC(=O)NCC(=O)NC(C(=O)O)C(C)C)CC[C@]4(C)C3CC[C@@]21C (stereo partly drawn) ?
UCH37 DUB inh: 1

What do the screens show for `Cc1nn(C)cc1/C=C1/CC2C3CC=C4CC(O)CCC4(C)C3CCC2(C)C1=O` (stereo not drawn)?
SENP1 inh: 4; SENP7 block: -18; SENP8 block-1: -2; SENP6 inh: -2; SENP8 block-2: 47*; UCH37 DUB inh: 6; SENP8 inh conf: 10

How did O=C(c1c[nH]cc1-c1ccccc1)c1cccc2ccccc12 do in these assays?
SENP1 inh: 3; SENP7 block: 8; SENP8 block-1: 3; SENP6 inh: 7; SENP8 block-2: 46*; UCH37 DUB inh: 5; SENP8 inh conf: 4

Results for CCOC(=O)Cn1cc(C(=O)c2ccccc2F)c2ccccc21 ?
SENP1 inh: -1; SENP7 block: -6; SENP8 block-1: -7; SENP6 inh: -15; SENP8 block-2: 18; UCH37 DUB inh: 3

Results for COc1cc(C)c(CN2CC=C(c3ccc(F)cc3)CC2)cc1C ?
SENP1 inh: 2; SENP7 block: 9; SENP8 block-1: -5; SENP6 inh: 6; SENP8 block-2: 43*; UCH37 DUB inh: 4; SENP8 inh conf: 7

How did CCn1c(O)c(N=Nc2ccc(S(=O)(=O)N3CCOCC3)cc2)c(=O)n(CC)c1=S do in these assays?
SENP1 inh: 1; SENP7 block: 8; SENP8 block-1: -5; SENP6 inh: -15; SENP8 block-2: 40*; UCH37 DUB inh: 5; SENP8 inh conf: 19

What do the screens show for `CCCCC(CC)COC(=O)c1ccccc1C(=O)OCC(CC)CCCC` (stereo not drawn)?
SENP1 inh: -3; SENP7 block: 2; SENP8 block-1: 1; SENP6 inh: 4; SENP8 block-2: 11; UCH37 DUB inh: 1

Compound activity deposited in PubChem by several laboratories.
